The subject of assay [1] is Staphylococcus aureus. Nature of the assay: Antibacterial activity against Staphylococcus aureus RN 4220 at 64 ug/ml. In kind it is functional, organism-based.
Assay [2] has as its system Staphylococcus aureus. Kind of assay: Antibacterial activity against Staphylococcus aureus KCTC 503 at 64 ug/ml. In kind it is functional, organism-based.
In assay [3] the test system is Staphylococcus aureus. Nature of the assay: Antibacterial activity against Staphylococcus aureus KCTC 209 at 64 ug/ml. The assay is classed as functional, organism-based.
Assay [4] has as its system Streptococcus mutans. Kind of assay: Antibacterial activity against Streptococcus mutans KCTC 3065 at 64 ug/ml. The assay is classed as functional, organism-based.
Assay [5] deals with Streptococcus mutans. Nature of the assay: Antibacterial activity against Streptococcus mutans KCTC 3289 at 64 ug/ml. In kind it is functional, organism-based.
The subject of assay [6] is Staphylococcus aureus. Kind of assay: Antibacterial activity against Staphylococcus aureus RN 4220 after 20 hrs by twofold serial dilution technique. The assay is classed as functional. The conditions noted are these: RN 4220, 20 h. The essentials: (§1)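 Inoculum was 10⁵ CFU/mL. MIC was read after 20 h at 37 °C. The MRSA and QRSA strains were multidrug-resistant clinical isolates. Oxacillin and norfloxacin served as positive controls.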

The test system of assay [7] is Staphylococcus aureus. Kind of assay: Antibacterial activity against Staphylococcus aureus KCTC 503 after 20 hrs by twofold serial dilution technique. The conditions noted are these: KCTC 503, 20 h. The assay is classed as functional. The essentials: as §1
Assay [8] has as its system Staphylococcus aureus. Nature of the assay: Antibacterial activity against Staphylococcus aureus KCTC 209 after 20 hrs by twofold serial dilution technique. The assay is classed as functional. The following applies: KCTC 209, 20 h. Summed up:
as §1

Assay [9] relates to Streptococcus mutans. Nature of the assay: Antibacterial activity against Streptococcus mutans KCTC 3065 after 20 hrs by twofold serial dilution technique. In kind it is functional. The conditions noted are these: KCTC 3065, 20 h. Summed up:
(§2)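 Inoculum was 10⁵ CFU/mL, and MIC was read after incubation at 37 °C for 20 h. Oxacillin and norfloxacin were the positive controls.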

Assay [10] deals with Streptococcus mutans. Nature of the assay: Antibacterial activity against Streptococcus mutans KCTC 3289 after 20 hrs by twofold serial dilution technique. In kind it is functional. The conditions noted are these: KCTC 3289, 20 h. Summed up:
as §2

The subject of assay [11] is Escherichia coli. Nature of the assay: Antibacterial activity against Escherichia coli 1924 after 20 hrs by twofold serial dilution technique. In kind it is functional. The following applies: Escherichia coli, 1924, 20 h. The essentials: as §1
Assay [12] concerns Escherichia coli. Kind of assay: Antibacterial activity against Escherichia coli 1356 after 20 hrs by twofold serial dilution technique. In kind it is functional. The following applies: Escherichia coli, 1356, 20 h. The essentials: as §1
The subject of assay [13] is Escherichia coli. Kind of assay: Antibacterial activity against Escherichia coli 1356 at 64 ug/ml. In kind it is functional, organism-based.
For assay [14], the system named is Escherichia coli. Kind of assay: Antibacterial activity against Escherichia coli 1924 at 64 ug/ml. In kind it is functional, organism-based.
Assay [15] has as its system Staphylococcus aureus. Kind of assay: Antibacterial activity against Staphylococcus aureus MRSA CCARM 3167 after 20 hrs by twofold serial dilution technique. The following applies: MRSA CCARM 3167, 20 h. In kind it is functional. The essentials: as §1
The subject of assay [16] is Staphylococcus aureus. Kind of assay: Antibacterial activity against Staphylococcus aureus MRSA CCARM 3506 after 20 hrs by twofold serial dilution technique. In kind it is functional. The conditions noted are these: MRSA CCARM 3506, 20 h. Summed up:
as §1

Assay [17] has as its system Staphylococcus aureus. Kind of assay: Antibacterial activity against Staphylococcus aureus QRSA CCARM 3505 after 20 hrs by twofold serial dilution technique. The assay is classed as functional. The following applies: QRSA CCARM 3505, 20 h. The essentials:
as §1

The test system of assay [18] is Staphylococcus aureus. Kind of assay: Antibacterial activity against Staphylococcus aureus QRSA CCARM 3519 after 20 hrs by twofold serial dilution technique. The assay is classed as functional. The following applies: QRSA CCARM 3519, 20 h. Summed up:
as §1

In general, MIC refers to the lowest concentration found to suppress growth. Read a low MIC as a more susceptible organism.

In brackets after ≈: the same amount, converted by molar mass. Activity calls are given as the source filed them. The calls are words filed in the database; no cut-off is given here. Some results are limits rather than exact numbers.

Regarding `O=C(O)CN1C(=O)/C(=C\c2ccc(/C=C/C(=O)c3ccccc3F)cc2)SC1=S`, the result with Staphylococcus aureus [1], with Staphylococcus aureus [2], in the assay with Staphylococcus aureus [3], in the assay on Streptococcus mutans [4], with Streptococcus mutans [5] and with Escherichia coli [13] was inactive. The outcome with Escherichia coli [14] was inactive. For the same compound, the MIC against Staphylococcus aureus [6], in the assay with Staphylococcus aureus [7], with Staphylococcus aureus [8], in the assay with Streptococcus mutans [9], against Streptococcus mutans [10] and against Escherichia coli [11] was greater than 64 µg/mL throughout. In the assay with Escherichia coli [12], this compound displayed an MIC greater than 64 µg/mL.
For `O=C(O)CN1C(=O)/C(=C\c2ccc(/C=C/C(=O)c3ccccc3Br)cc2)SC1=S`, the outcome with Staphylococcus aureus [1], with Staphylococcus aureus [2], with Staphylococcus aureus [3], in the assay on Streptococcus mutans [4], in the assay on Streptococcus mutans [5] and with Escherichia coli [13] was inactive. The outcome in the assay on Escherichia coli [14] was inactive. The MIC against Staphylococcus aureus [6], against Staphylococcus aureus [7], in the assay with Staphylococcus aureus [8], with Streptococcus mutans [9], against Streptococcus mutans [10] and against Escherichia coli [11] was greater than 64 µg/mL throughout. The MIC against Escherichia coli [12] was greater than 64 µg/mL.
With `O=C(O)CN1C(=O)CSC1=S` [RHODANINE-3-ACETIC ACID], the outcome in the assay on Staphylococcus aureus [1], in the assay on Staphylococcus aureus [2], in the assay on Staphylococcus aureus [3], in the assay on Streptococcus mutans [4], in the assay with Streptococcus mutans [5] and in the assay with Escherichia coli [13] was inactive. Also, the result with Escherichia coli [14] was inactive. The MIC with Staphylococcus aureus [6], against Staphylococcus aureus [7], with Staphylococcus aureus [8], with Streptococcus mutans [9], with Streptococcus mutans [10] and in the assay with Escherichia coli [11] was greater than 64 µg/mL each time. The compound further registered an MIC in the assay with Escherichia coli [12] greater than 64 µg/mL.
Take `O=C(O)CN1C(=O)/C(=C\c2ccc(/C=C/C(=O)c3cccc(Br)c3)cc2)SC1=S`: the MIC in the assay on Staphylococcus aureus [6] was 8 µg/mL (≈ 16.4 µM); with Staphylococcus aureus [7] it was 8 µg/mL (≈ 16.4 µM); with Staphylococcus aureus [8], 8 µg/mL (≈ 16.4 µM); in the assay with Streptococcus mutans [9] it was 8 µg/mL (≈ 16.4 µM); with Streptococcus mutans [10], 8 µg/mL (≈ 16.4 µM); in the assay with Escherichia coli [11], greater than 64 µg/mL. For the same compound, the MIC with Escherichia coli [12] was greater than 64 µg/mL; against Staphylococcus aureus [15] it was 8 µg/mL (≈ 16.4 µM); with Staphylococcus aureus [16], 8 µg/mL (≈ 16.4 µM); against Staphylococcus aureus [17], 8 µg/mL (≈ 16.4 µM); with Staphylococcus aureus [18], 8 µg/mL (≈ 16.4 µM). In addition, the result in the assay with Escherichia coli [13] and in the assay with Escherichia coli [14] was inactive.
With `O=C(O)CN1C(=O)/C(=C\c2ccc(/C=C/C(=O)c3ccc(Cl)cc3)cc2)SC1=S`, the MIC with Staphylococcus aureus [6] is 4 µg/mL (≈ 9.01 µM); in the assay on Staphylococcus aureus [7] it was 4 µg/mL (≈ 9.01 µM); against Staphylococcus aureus [8], 4 µg/mL (≈ 9.01 µM); in the assay with Streptococcus mutans [9], 4 µg/mL (≈ 9.01 µM); against Streptococcus mutans [10], 4 µg/mL (≈ 9.01 µM); in the assay on Escherichia coli [11] it was greater than 64 µg/mL. In addition, the minimal inhibitory concentration (MIC) is greater than 64 µg/mL against Escherichia coli [12]; 4 µg/mL (≈ 9.01 µM) against Staphylococcus aureus [15]; 4 µg/mL (≈ 9.01 µM) with Staphylococcus aureus [16]; 4 µg/mL (≈ 9.01 µM) against Staphylococcus aureus [17]; 4 µg/mL (≈ 9.01 µM) in the assay with Staphylococcus aureus [18]. Further, the result with Escherichia coli [13] and in the assay on Escherichia coli [14] was inactive.
`O=C(O)CN1C(=O)/C(=C\c2ccc(/C=C/C(=O)c3ccccc3Cl)cc2)SC1=S`: the result in the assay on Staphylococcus aureus [1], in the assay with Staphylococcus aureus [2], with Staphylococcus aureus [3], in the assay on Streptococcus mutans [4], with Streptococcus mutans [5] and with Escherichia coli [13] was inactive. In addition, the result in the assay on Escherichia coli [14] was inactive. Further, the MIC against Staphylococcus aureus [6], against Staphylococcus aureus [7], against Staphylococcus aureus [8], against Streptococcus mutans [9], in the assay with Streptococcus mutans [10] and in the assay on Escherichia coli [11] was greater than 64 µg/mL throughout. The same compound showed an MIC in the assay on Escherichia coli [12] greater than 64 µg/mL.
